Screens from PubChem.
S100A4 inh HTS – S100A4-myosin IIA interaction inhibition. actives 0.14% (n = 360,000). P26447. S100A4/TAMRA-MyoIIA peptide fluorescence polarization. inhibition, % at 10.7 µM;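 active = mean inhibition of at least 70% across replicates, with every replicate also reaching that level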
Target sequence (P26447 whole entry, looked up): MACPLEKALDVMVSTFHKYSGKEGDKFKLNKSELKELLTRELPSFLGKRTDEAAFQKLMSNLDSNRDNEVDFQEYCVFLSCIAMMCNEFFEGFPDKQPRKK
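Test system: S100A4 monomer protein; Medium: HEPES pH 7.2 with CaCl2, KCl, NaCl, DTT, Triton; Probe or stimulus: TAMRA-labelled myosin IIA heavy-chain peptide probe, 5 nM; Doses: one dose per compound; Times: polarization read 5 min after assay mix addition, stable 5–60 min; Benchmarks: neutral control DMSO, positive control TFP.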
ERAP1 HTS inh – blocks human ERAP1 aminopeptidase activity; Q9NZ08; recombinant ERAP1, Leu-AMC fluorescence, 60 min; inhibition, % at 10.7 µM; actives 0.15% (n = 340,000); AID 652197;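 active = mean replicate inhibition of at least 30%, or all replicates individually reaching that 30% level; inactive = mean below 30% and not every replicate reaching it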;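 also: 0% = neutral control wells and 100% = L-leucinethiol positive control wells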
PGC1a acetyl inh – PGC1a acetylation modulation, inhibitor mode; actives 0.17% (n = 350,000); inhibition, % at 15.6 µM; AID 651687; U2OS PGC1a acetylation, AlphaScreen anti-acetyl-lysine; with virally co-expressed GCN5 acetyltransferase;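 active = every replicate shows inhibition of at least 40%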;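 also: 0% = neutral control wells and 100% = positive control wells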
ARNT-TACC3 inh – disruptors of human ARNT/TACC3 interaction; AlphaScreen His-ARNT PAS-B/GST-TACC3 binding, luminescence; TACC3 fragment carries E629A point mutation; actives 0.66% (n = 390,000); AID 623870; inhibition, % at 9.99 µM; Q9Y6A5;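 active = mean inhibition of replicates at least 50% and at least half of replicates each reaching 50%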;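 also: 0% = complete ARNT plus TACC3 wells and 100% = ARNT alone without TACC3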
Ecoli rRNA inh – inhibitors of bacterial rRNA selective over humanized ribosomes; E. coli WT GFP vs humanized-ribosome RFP mutants, fluorescence, 24 h; stronger effect = lower value; DMSO median 0, no signal -100; AID 720706; GFP signal change (wild-type ribosome), % (concentration not given with the values); actives 1.6% (n = 350,000);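 active = significant combined selectivity score with lowered wild-type GFP, culture density cut under 30%, mutant RFP and density less affected; inactive = any of these conditions unmet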
Casp6 inh – caspase-6 (human) enzyme inhibition. actives 0.53% (n = 350,000). purified caspase-6, Z-VEID-R110 cleavage fluorescence. AID 686996. P55212. inhibition, % at 12.5 µM;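 active = mean inhibition across replicates at least about 35%, with every replicate also reaching that limit, limit read from the data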;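 also: 0% = median of neutral control wells and 100% = no fluorescence left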
Target sequence (P55212 24-179 limits assumed): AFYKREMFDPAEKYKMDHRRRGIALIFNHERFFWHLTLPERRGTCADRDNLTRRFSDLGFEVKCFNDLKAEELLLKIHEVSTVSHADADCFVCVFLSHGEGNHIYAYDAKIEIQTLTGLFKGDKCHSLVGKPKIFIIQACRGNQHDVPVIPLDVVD
Target sequence (P55212 194-293 limits assumed): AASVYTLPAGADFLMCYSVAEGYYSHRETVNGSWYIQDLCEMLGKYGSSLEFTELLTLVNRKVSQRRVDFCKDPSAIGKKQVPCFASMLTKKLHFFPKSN
* hit, by the source's call; . = no result shown. Rows were chosen to be rich in hits. Some 2.4% of all compounds tested hit in one or more screens of this group.

SMILES	S100A4 inh HTS	ERAP1 HTS inh	PGC1a acetyl inh	ARNT-TACC3 inh	Ecoli rRNA inh	Casp6 inh
COc1ccc(CN2CCN(c3ncnc4scc(-c5ccc(F)cc5)c34)CC2)cc1	-3	0	.	48*	-63	-1
O=C(Cc1ccccc1)N1C[C@@H]2[C@H](c3ccccc31)[C@@H](CO)N2C(=O)c1cccc(F)c1	11	-1	-5	6	-4	-1
N/C(=N\OS(=O)(=O)c1ccc2ccccc2c1)c1ccncc1	.	.	9	-7	.	.
Cc1ccc(S(=O)(=O)NC[C@H]2CC[C@@H]3[C@@H](CN3C(=O)CN(C)C)O2)cc1	-2	1	-8	.	.	-9
CC(=O)c1cccc(-n2nnnc2SCC(=O)NNC(=O)C(C)C)c1	0	5	85*	2	12	0
O=S(=O)(c1ccccc1)N1[C@@H]2CNc3ccccc3[C@@H]2[C@@H]1CO	-5	0	-1	1	-1	1
Cc1cccn2c(=O)c3cc(C(=O)NCCN4CCOCC4)c(=N)n(CCCN4CCOCC4)c3nc12	-7	35*	-13	2	7	-32
O=C(C[C@@H]1C=C[C@H](NC(=O)C2CC2)[C@H](CO)O1)Nc1nccs1	-1	0	-12	-3	1	83*
O=C(O)c1cccc(NC(=S)N/N=C/c2ccccn2)c1	5	0	.	66*	9	3
Nc1ccc(S(=O)(=O)NNC(=O)C(=O)NNc2ccccn2)cc1	-2	2	.	74*	-8	-4
CCOC(=O)c1c(NC(=O)CSc2nnc(-c3ccccc3)n2CC)sc(C(C)=O)c1C	-1	0	35	-2	-37*	2
CCC(=O)N(C)C[C@H]1Oc2cc(C3=CCCC3)ccc2S(=O)(=O)N([C@H](C)CO)C[C@@H]1C	42	1	10	-3	-6	1
CCOC(=O)Cc1csc(NC(=O)Nc2cccc(OC)c2)n1	-2	-2	.	-4	-29*	5
O=C(CNc1cccc(Cl)c1)NNC(=S)NCc1ccccc1	5	-3	2	-4	-24*	2
O=C(N[C@H]1CC[C@@H](CC(=O)N2CCOCC2)O[C@H]1CO)c1ccc2c(c1)OCO2	7	1	11	-5	-1	-2
C[C@H](CO)N1C[C@H](C)[C@@H](CN(C)Cc2ccc(C(F)(F)F)cc2)Oc2ccc(NS(=O)(=O)c3ccc(F)cc3)cc2C1=O	-7	2	103*	-5	-1	7
CCOc1ccc(/C=N/NC(=S)NC2CC3CCC2C3)cc1 (stereo not drawn)	2	-1	8	-4	-17*	-2
O=C(NC1CCN(Cc2ccccc2)CC1)c1ccc2c(c1)[nH]c(=O)n2Cc1ccc(F)cc1	-3	6	14	0	-32*	4
C[C@@H]1CN([C@H](C)CO)C(=O)c2cc(NC(=O)Nc3cccc4ccccc34)ccc2O[C@@H](C)CCCCO[C@H]1CN(C)Cc1ccc(C(=O)O)cc1	-5	3	5	-4	1	-1
Cc1nn2c(NCc3ccccn3)c3c(nc2c1-c1ccccc1)CCC3	3	4	2	.	-29	-2
COc1ccc(-c2cn3cc(C)ccc3n2)cc1OC	.	.	-6	4	.	.
O=C(NCc1ccco1)c1ccc(COc2ccccc2Cl)cc1	.	.	6	-2	.	.
CSCC[C@H](NC(=O)c1ccc(Br)o1)c1nnc2ccccn12	1	-4	43*	17	5	-5
COc1ccc(CCNC(=O)COC(=O)c2ccc(OC)cc2OC)cc1	-2	2	3	-3	-8	-3
CC1=CCC2C(=O)N(CCc3c[nH]c4ccccc34)C(=O)C2C1 (stereo not drawn)	.	.	-3	-35	.	.
SMILES	S100A4 inh HTS	ERAP1 HTS inh	PGC1a acetyl inh	ARNT-TACC3 inh	Ecoli rRNA inh	Casp6 inh
C[C@H]1CN([C@@H](C)CO)C(=O)c2cc(NC(=O)Nc3ccc(C(F)(F)F)cc3)ccc2O[C@@H]1CN(C)Cc1ccccc1	-17	0	5	-7	1	-3
CC(C)NC(=O)N(C)C[C@H]1Oc2ccc(NS(=O)(=O)c3ccccc3)cc2C(=O)N([C@@H](C)CO)C[C@@H]1C	-14	-3	10	2	4	1
CO[C@@H]1CN(C)C(=O)c2ccc(NS(=O)(=O)c3ccccc3C)cc2OC[C@H](C)N(S(C)(=O)=O)C[C@H]1C	-3	2	10	-2	-1	-2
COc1c(O)cc2oc(-c3ccc(O)cc3)cc(=O)c2c1O	1	1	4	41	-33	4
CC(=S)/C=C1\Sc2ccccc2N1C	-30	4	5	6	21	-1
Cc1ccc(/C=N/NC(=O)c2c(-c3ccccc3)noc2C)c(O)c1	-3	2	.	47*	-39	-5
CS(=O)(=O)N1CCN(c2ccc(NC(=O)C(c3ccccc3)c3ccccc3)cc2)CC1	.	.	2	-1	.	.
O=C(O)c1ccc(Cl)c(S(=O)(=O)Nc2ccc3cn[nH]c3c2)c1	1	-10	.	3	4	37*
CN1C(=O)c2cc(NS(=O)(=O)c3ccc(F)cc3)ccc2OC[C@H]2O[C@H](CC(=O)O)CC[C@H]21	2	-1	3	6	5	-1
Cc1nc(Cc2nnc(SCC(=O)Nc3c(C)cccc3C)o2)cs1	-6	2	5	27	7	1
CCOc1ccc(NC(=S)N2CCN(C/C=C/c3ccccc3)CC2)cc1	-3	-1	-1	10	-28*	3
CCN(C(=O)c1cc2c(=O)n3cccc(C)c3nc2n1CCCOC)C1CCCCC1	0	50*	7	-57	-13	1
O=C(O)C1Cc2[nH]cnc2C(c2ccccc2O)N1 (stereo not drawn)	.	.	.	82*	.	.
CCN1CCN(C2=C(NS(=O)(=O)c3ccc(NC(C)=O)cc3)C(=O)c3ccccc3C2=O)CC1	-12	1	6	12	-3	48*
O=c1[nH]c2ccccc2nc1-c1c[nH]c2ccccc12	-4	2	-6	12	-26*	-5
COc1ccc(C#Cc2ccc3c(c2)[C@@H]2[C@@H](CCN2C(C)=O)[C@H](CO)N3C)cc1	.	.	11	8	1	.
